Data as given in paper PMC4797290 (Nucleic Acids Research, 2016).
No end group written: not given here.

Assays:
Type in all cases: cell-based, Escherichia coli
[1] = tested on: E. coli SQ110 DTC 23S rRNA 2059C mutant; assay: MIC determination, E. coli SQ110 DTC 2059C mutant; settings: 23S rRNA mutant 2059C, first line so labelled (r6); highest concentration 100 μM
Procedure, shortened: (§1)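 E. coli SQ110 DTC background (single chromosomal rrn allele, tolC knockout) carrying 23S rRNA mutations. Cells grown exponentially in LB, diluted to A650 0.005 in 96-well plates. Peptide added in LB and 2-fold serially diluted from a top final concentration of 100 μM. Incubated overnight at 37°C with shaking. Growth read by alamarBlue addition.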

[2] = tested on: E. coli SQ110 DTC 23S rRNA A2503C/A2059G double mutant; assay: MIC determination, E. coli SQ110 DTC 2503C/2059G double mutant; settings: 23S rRNA double mutant; highest concentration 100 μM
Procedure, shortened: as §1

[3] = tested on: E. coli SQ110 DTC 23S rRNA A2503C mutant; assay: MIC determination, E. coli SQ110 DTC 2503C mutant; settings: 23S rRNA mutant 2503C; highest concentration 100 μM
Procedure, shortened: as §1

RRIRPRPPRLPRPRPRPLPFPRPGPRPIPRPLPFP [Bac7_1–35]
0.75 µM: MIC, SQ110 DTC 2059C [1] | MIC, SQ110 DTC 2503C/2059G [2] | MIC, SQ110 DTC 2503C [3]
